# Assays:
# Assay type in all cases: in vivo, Mus musculus
# [1] = tested on: hypothalamus and hindbrain; details: 2-DG 250 mg/kg i.p. after 5 h food deprivation; Fig 3B
# Outline: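 Mice food-deprived 5 h, then given 2-DG (250 mg/kg i.p.). […] Brains were dissected, dehydrated through a tetrahydrofuran series, cleared in dibenzylether and imaged by whole-brain light-sheet microscopy. Signal was autofluorescence-unmixed, and the volume of signal dispersion was quantified. Blood glucose was tracked; mean ± SEM.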
# [2] = tested on: arcuate nucleus of control and Tanycyte^ΔVegfa mice; details: 2-DG 250 mg/kg with Ex-4_Cy3 120 nmol/kg; data not shown
# [3] = tested on: hypothalamus (ME/ARC) and other CVOs; details: 120 nmol/kg i.p., 15 min before sacrifice; 2D planes from LSFM; Fig 2A
# Glycemic change = details: single i.p. insulin injection, mean ± SEM
# [4] = tested on: control and Tanycyte^ΔVegfa mice; assay: Metabolic efficiency; details: chow, daily i.p. insulin 20 nmol/kg, Fig 5F,G
compound,measurement,setting,value
"O=CC[C@@H](O)[C@H](O)[C@H](O)CO [2-DG, 2-deoxyglucose]",blood glucose (counter-regulatory response),[1],increased
"Ex-4_Cy3: fluorescent Exendin-4 labeled with Cy3, Novo Nordisk","total fluorescence intensity, control vs Tanycyte ΔVegfa",[2],comparable between groups
"Ex-4_VT^750: fluorescent labeled Exendin4 (VT750), Novo Nordisk",brain regions with Ex-4_VT750 signal after systemic administration,[3],"detected in the ME/ARC, OLVT, AP, SFO, and choroid plexus"
"insulin: Insulin (Novorupid, Flex pen, 8-9670-79-202-2), Novo Nordisk","glycemic change (vehicle/insulin), Tanycyte ΔVegfa",Glycemic change; Tanycyte^ΔVegfa mice,52% ± 2.08%
same,"glycemic change (vehicle/insulin), controls",Glycemic change; control mice,62% ± 5.7%
same,"change in fat oxidation in response to insulin, Tanycyte ΔVegfa mice",[4],comparable with vehicle

# From article PMC9715912 (Cell Reports, 2022)
